Source: ChEMBL document CHEMBL3414508, “A few atoms make the difference: synthetic, CD, NMR and computational studies on antiviral and antibacterial activities of glycopeptide antibiotic aglycon derivatives” (Eur J Med Chem, 2015)

Tests used:
[1] = Cytotoxicity against MDCK cells after 72 hrs by microscopic analysis; type: cell-based, Canis lupus familiaris; settings: dog
In short: (§1)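 Uninfected MDCK cultures were run in parallel with serial compound dilutions for 72 h at 35°C. MCC is the concentration producing minimal changes in cell morphology, judged by microscopy. […] Means of 2 to 5 independent tests.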

[2] = Antiviral activity against Influenza A virus (A/Hong Kong/7/1987(H3N2)) infected in MDCK cells assessed as cell viability after 72 hrs by MTS assay; type: functional, cell-based
In short: (§2)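 Subconfluent MDCK cultures given serial compound dilutions together with virus at MOI 0.0004 PFU/cell. Incubation 72 h at 35°C. […] Means of 2 to 5 independent tests.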

[3] = Cytotoxicity against MDCK cells after 72 hrs by MTS assay; type: cell-based, Canis lupus familiaris; settings: dog; in short: as §1
Influenza B virus [4] = assay: Antiviral activity against Influenza B virus (B/Hong Kong/05/1972) infected in MDCK cells assessed as reduction of virus-induced cytopathic effect after 72 hrs by microscopic analysis; type: functional, cell-based; settings: B/Hong Kong/05/1972, MDCK; in short: as §2
Influenza B virus [5] = assay: Antiviral activity against Influenza B virus (B/Hong Kong/05/1972) infected in MDCK cells assessed as cell viability after 72 hrs by MTS assay; type: functional, cell-based; settings: B/Hong Kong/05/1972, MDCK; in short: as §2
[6] = Antiviral activity against Influenza A virus (A/Hong Kong/7/1987(H3N2)) infected in MDCK cells assessed as reduction of virus-induced cytopathic effect after 72 hrs by microscopic analysis; type: functional, cell-based; in short: as §2
Influenza A virus [7] = assay: Antiviral activity against Influenza A virus (A/Puerto Rico/8/34(H1N1)) infected in MDCK cells assessed as cell viability after 72 hrs by MTS assay; type: functional, organism-based, A/Puerto Rico/8/1934(H1N1); in short: as §2
Influenza A virus [8] = assay: Antiviral activity against Influenza A virus (A/Puerto Rico/8/34(H1N1)) infected in MDCK cells assessed as reduction of virus-induced cytopathic effect after 72 hrs by microscopic analysis; type: functional, organism-based; settings: A/Puerto Rico/8/1934(H1N1)
In short: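 Subconfluent MDCK cultures given serial compound dilutions together with virus at MOI 0.0004 PFU/cell. Incubation 72 h at 35°C. Means of 2 to 5 independent tests.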

[9] = Influenza A virus, A/Puerto Rico/8/1934(H1N1), MDCK, 72 h

COC(=O)[C@H]1NC(=O)[C@H]2NC(=O)[C@H](NC(=O)[C@@H]3NC(=O)[C@H]4NC(=O)[C@H](NC(=O)[C@H](N)c5ccc(O)c(c5)Oc5cc4cc(O)c5C)[C@H](O)c4ccc(cc4)Oc4cc3cc(c4O)Oc3ccc(cc3)[C@H]2O)c2ccc(O)c(c2)-c2c(O)cc(O)cc21
MCC at 72 h [1]: 81 µM | EC50 [2]: 2.5 µM | CC50 at 72 h [3]: 44 µM | EC50 (Influenza B virus [4]): 5.1 µM | EC50 (Influenza B virus [5]): 5.4 µM | EC50 [6]: 4.6 µM

CC(=O)N[C@H]1[C@H](O[C@@H]2c3ccc(c(Cl)c3)Oc3cc4cc(c3O)Oc3ccc(cc3Cl)C[C@H]3NC(=O)[C@H](N)c5ccc(O)c(c5)Oc5cc(O)cc(c5)[C@H](NC3=O)C(=O)N[C@H]4C(=O)N[C@H]3C(=O)N[C@@H]2C(=O)N[C@H](C(=O)O)c2cc(O)cc(O)c2-c2cc3ccc2O)O[C@H](CO)[C@@H](O)[C@@H]1O
EC50 (Influenza A virus [7]; [9]): 43 µM | MCC at 72 h [1]: ≥ 100 µM | EC50 [2]: 34 µM | CC50 at 72 h [3]: > 100 µM | EC50 (Influenza B virus [4]): > 100 µM | EC50 (Influenza B virus [5]): > 100 µM | EC50 [6]: 17 µM

COC(=O)[C@H]1NC(=O)[C@H]2NC(=O)[C@H](NC(=O)[C@@H]3NC(=O)[C@H]4NC(=O)[C@H](NC(=O)[C@H](Nc5c(NCc6ccc(-c7ccccc7)cc6)c(=O)c5=O)c5ccc(O)c(c5)Oc5cc4cc(O)c5C)[C@H](O)c4ccc(cc4)Oc4cc3cc(c4O)Oc3ccc(cc3)[C@H]2O)c2ccc(O)c(c2)-c2c(O)cc(O)cc21
EC50 (Influenza A virus [7]; [9]): 0.21 µM | MCC at 72 h [1]: 20 µM | EC50 [2]: ≤ 0.42 µM | CC50 at 72 h [3]: 39 µM | EC50 (Influenza A virus [8]): 0.15 µM | EC50 (Influenza B virus [4]): 0.84 µM | EC50 (Influenza B virus [5]): 1 µM | EC50 [6]: 0.15 µM

CC(=O)N[C@H]1[C@H](O[C@@H]2c3ccc(c(Cl)c3)Oc3cc4cc(c3O)Oc3ccc(cc3Cl)C[C@H]3NC(=O)[C@H](Nc5c(NCc6ccc(-c7ccccc7)cc6)c(=O)c5=O)c5ccc(O)c(c5)Oc5cc(O)cc(c5)[C@H](NC3=O)C(=O)N[C@H]4C(=O)N[C@H]3C(=O)N[C@@H]2C(=O)N[C@H](C(=O)O)c2cc(O)cc(O)c2-c2cc3ccc2O)O[C@H](CO)[C@@H](O)[C@@H]1O
EC50 (Influenza A virus [7]; [9]): > 100 µM | MCC at 72 h [1]: 0.8 µM | EC50 [2]: > 100 µM | CC50 at 72 h [3]: 6.5 µM | EC50 (Influenza A virus [8]): > 100 µM | EC50 (Influenza B virus [4]): > 100 µM | EC50 (Influenza B virus [5]): > 100 µM | EC50 [6]: > 100 µM

COC(=O)[C@H]1NC(=O)[C@H]2NC(=O)[C@H](NC(=O)[C@@H]3NC(=O)[C@H]4NC(=O)[C@@H](Cc5ccc(c(Cl)c5)Oc5cc3cc(c5O)Oc3ccc(cc3Cl)[C@H]2O[C@@H]2O[C@H](CO)[C@@H](O)[C@H](O)[C@H]2NC(C)=O)NC(=O)[C@H](N)c2ccc(O)c(c2)Oc2cc(O)cc4c2)c2ccc(O)c(c2)-c2c(O)cc(O)cc21
EC50 (Influenza A virus [7]; [9]): > 100 µM | MCC at 72 h [1]: 100 µM | EC50 [2]: > 100 µM | CC50 at 72 h [3]: > 100 µM | EC50 (Influenza A virus [8]): > 100 µM | EC50 (Influenza B virus [4]): > 100 µM | EC50 (Influenza B virus [5]): > 100 µM | EC50 [6]: > 100 µM

COC(=O)[C@H]1NC(=O)[C@H]2NC(=O)[C@H](NC(=O)[C@@H]3NC(=O)[C@H]4NC(=O)[C@@H](Cc5ccc(c(Cl)c5)Oc5cc3cc(c5O)Oc3ccc(cc3Cl)[C@H]2O[C@@H]2O[C@H](CO)[C@@H](O)[C@H](O)[C@H]2NC(C)=O)NC(=O)[C@H](Nc2c(OC)c(=O)c2=O)c2ccc(O)c(c2)Oc2cc(O)cc4c2)c2ccc(O)c(c2)-c2c(O)cc(O)cc21
EC50 (Influenza A virus [7]; [9]): > 100 µM | MCC at 72 h [1]: 100 µM | EC50 [2]: > 100 µM | CC50 at 72 h [3]: > 100 µM | EC50 (Influenza A virus [8]): > 100 µM | EC50 (Influenza B virus [4]): > 100 µM | EC50 (Influenza B virus [5]): > 100 µM | EC50 [6]: > 100 µM

COC(=O)[C@H]1NC(=O)[C@H]2NC(=O)[C@H](NC(=O)[C@@H]3NC(=O)[C@H]4NC(=O)[C@@H](Cc5ccc(c(Cl)c5)Oc5cc3cc(c5O)Oc3ccc(cc3Cl)[C@H]2O[C@@H]2O[C@H](CO)[C@@H](O)[C@H](O)[C@H]2NC(C)=O)NC(=O)[C@H](Nc2c(NCc3ccc(-c5ccccc5)cc3)c(=O)c2=O)c2ccc(O)c(c2)Oc2cc(O)cc4c2)c2ccc(O)c(c2)-c2c(O)cc(O)cc21
EC50 (Influenza A virus [7]; [9]): > 100 µM | MCC at 72 h [1]: 20 µM | EC50 [2]: > 100 µM | CC50 at 72 h [3]: 58 µM | EC50 (Influenza A virus [8]): > 100 µM | EC50 (Influenza B virus [4]): > 100 µM | EC50 (Influenza B virus [5]): > 100 µM | EC50 [6]: > 100 µM

COc1c(N[C@H]2C(=O)N[C@@H]3Cc4ccc(c(Cl)c4)Oc4cc5cc(c4O)Oc4ccc(cc4Cl)[C@@H](O)[C@@H]4NC(=O)[C@H](NC(=O)[C@@H]5NC(=O)[C@@H](NC3=O)c3cc(O)cc(c3)Oc3cc2ccc3O)c2ccc(O)c(c2)-c2c(O)cc(O)cc2[C@@H](C(=O)O)NC4=O)c(=O)c1=O
EC50 (Influenza A virus [7]; [9]): > 100 µM | MCC at 72 h [1]: 100 µM | EC50 [2]: > 100 µM | CC50 at 72 h [3]: 49 µM | EC50 (Influenza A virus [8]): > 100 µM | EC50 (Influenza B virus [4]): > 100 µM | EC50 (Influenza B virus [5]): > 100 µM | EC50 [6]: > 100 µM

O=C1N[C@H]2C(=O)N[C@H]3C(=O)N[C@H](C(=O)N[C@H](C(=O)O)c4cc(O)cc(O)c4-c4cc3ccc4O)[C@H](O)c3ccc(c(Cl)c3)Oc3cc2cc(c3O)Oc2ccc(cc2Cl)C[C@H]2NC(=O)[C@H](Nc3c(NCc4ccc(-c5ccccc5)cc4)c(=O)c3=O)c3ccc(O)c(c3)Oc3cc(O)cc(c3)[C@@H]1NC2=O
EC50 (Influenza A virus [7]; [9]): > 100 µM | MCC at 72 h [1]: 20 µM | EC50 [2]: > 100 µM | CC50 at 72 h [3]: 11 µM | EC50 (Influenza A virus [8]): > 100 µM | EC50 (Influenza B virus [4]): > 100 µM | EC50 (Influenza B virus [5]): > 100 µM | EC50 [6]: > 100 µM

COC(=O)[C@H]1NC(=O)[C@H]2NC(=O)[C@H](NC(=O)[C@@H]3NC(=O)[C@H]4NC(=O)[C@@H](Cc5ccc(c(Cl)c5)Oc5cc3cc(c5O)Oc3ccc(cc3Cl)[C@H]2O)NC(=O)[C@H](Nc2c(NCc3ccc(-c5ccccc5)cc3)c(=O)c2=O)c2ccc(O)c(c2)Oc2cc(O)cc4c2)c2ccc(O)c(c2)-c2c(O)cc(O)cc21
EC50 (Influenza A virus [7]; [9]): > 100 µM | MCC at 72 h [1]: 4 µM | EC50 [2]: > 100 µM | CC50 at 72 h [3]: 7.6 µM | EC50 (Influenza A virus [8]): > 100 µM | EC50 (Influenza B virus [4]): > 100 µM | EC50 (Influenza B virus [5]): > 100 µM | EC50 [6]: > 100 µM

COC(=O)[C@H]1NC(=O)[C@H]2NC(=O)[C@H](NC(=O)[C@@H]3NC(=O)[C@H]4NC(=O)[C@@H](Cc5ccc(cc5)Oc5cc3cc(c5O)Oc3ccc(cc3)[C@H]2O)NC(=O)[C@H](Nc2c(NCc3ccc(-c5ccccc5)cc3)c(=O)c2=O)c2ccc(O)c(c2)Oc2cc(O)cc4c2)c2ccc(O)c(c2)-c2c(O)cc(O)cc21
EC50 (Influenza A virus [7]; [9]): 0.58 µM | MCC at 72 h [1]: 16 µM | EC50 [2]: 0.7 µM | CC50 at 72 h [3]: 20 µM | EC50 (Influenza A virus [8]): 0.67 µM | EC50 (Influenza B virus [4]): > 100 µM | EC50 (Influenza B virus [5]): > 100 µM | EC50 [6]: 0.52 µM

NC12CC3CC(CC(C3)C1)C2 [AMANTADINE]
EC50 (Influenza A virus [7]; [9]): 453 µM | MCC at 72 h [1]: > 500 µM | EC50 [2]: 1.8 µM | CC50 at 72 h [3]: > 500 µM | EC50 (Influenza B virus [4]): > 500 µM | EC50 (Influenza B virus [5]): > 500 µM | EC50 [6]: 2 µM

NC(=O)c1ncn([C@@H]2O[C@H](CO)[C@@H](O)[C@H]2O)n1 [RIBAVIRIN]
EC50 (Influenza A virus [7]; mdck): 8.9 µM | MCC at 72 h [1]: > 100 µM | EC50 [2]: 12 µM | CC50 at 72 h [3]: > 100 µM | EC50 (Influenza B virus [4]): 7 µM | EC50 (Influenza B virus [5]): 3.4 µM | EC50 [6]: 12 µM

CC(N)C12CC3CC(CC(C3)C1)C2 (configuration not stated) [RIMANTADINE]
EC50 (Influenza A virus [7]; [9]): 15 µM | MCC at 72 h [1]: > 500 µM | EC50 [2]: 1.1 µM | CC50 at 72 h [3]: > 500 µM | EC50 (Influenza A virus [8]): 4 µM | EC50 (Influenza B virus [4]): > 500 µM | EC50 (Influenza B virus [5]): > 500 µM | EC50 [6]: 4 µM
